The results in this text go back to ChEMBL document CHEMBL4613249, “Serendipitous Discovery of Leucine and Methionine Depletion Agents during the Search for Polyamine Transport Inhibitors” (J Med Chem, 2020).

For data set [1], the system named is L3.6pl. The experiment in a line: Effect on polyamine level in human L3.6PL cells assessed as spermidine level per mg protein in supernatant at 2 uM measured after 72 hrs in presence of amine oxidase suppressor aminoguanidine by LCMS analysis (reference value: 339 pmol/mg). It counts as functional.
Data set [2] has as its system CHO-K1. The experiment in a line: Inhibition of polyamine transporter in DFMO-treated CHOK1 cells assessed as prevention of spermidine entry into cells by measuring rescue of DFMO-induced reduction in cell growth at 1 to 6 uM measured after 48 hrs in presence of amine oxidase suppressor aminoguanidine by MTS assay. It counts as cell-based. The conditions noted are these: Cricetulus griseus. In outline:
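CHO K1 cells (1000 cells/well) were pre-incubated 24 h with 1 mM aminoguanidine. They were then given fixed DFMO (4.2 mM) and spermidine (1 μM) plus increasing compound doses for 48 h at 37°C. EC50 is the concentration bringing MTS relative growth halfway between the DFMO+Spd and DFMO-only controls. Runs were done twice in triplicate, with SD.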
Background: Tetrazolium dyes change colour on reduction, which living cells bring about.

In data set [3] the test system is L3.6pl. The experiment in a line: Effect on polyamine level in human L3.6PL cells assessed as decrease in intracellular spermidine level at 1 uM measured after 72 hrs in presence of amine oxidase suppressor aminoguanidine and Ant-44 by LCMS analysis. The class given is functional, cell-based. In outline: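 L3.6pl cells dosed with Ant-44 fixed at 2 μM plus increasing compound for 72 h at 37°C. Intracellular polyamines and Ant-44 given as nmol/mg protein, in duplicate, with a parallel untreated control.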

In data set [4] the test system is CHO-K1. The experiment in a line: Potentiation of 0.5 uM N-(anthracenylmethyl) homospermidine-induced toxicity in CHOK1 cells assessed as increase in Ant-44-induced reduction in cell growth at 5 uM measured after 48 hrs in presence of amine oxidase suppressor aminoguanidine by microscopy analysis. It counts as functional, cell-based. The conditions noted are these: Cricetulus griseus. The method in brief: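 CHO K1 cells treated 48 h at 37°C with Ant-44 (0.5 μM) plus 5 μM compound, after 1 mM aminoguanidine pretreatment, were examined by microscope for cell number and shape versus untreated control cells.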

In a further data set the test system is CHO-MG. The experiment in a line: Induction of polyamine efflux in aminoguanidine pretreated CHO-MG cells assessed as reduction in cell viability measured after 72 hrs in presence of spermidine by MTS assay. It counts as ADME, cell-based, Cricetulus griseus. The conditions noted are these: chinese hamster.
The test system of data set [5] is CHO-K1. The experiment in a line: Cytotoxicity against CHOK1 cells assessed as reduction in cell viability after 48 hrs by MTS assay. The class given is cell-based. The conditions noted are these: Cricetulus griseus, CHO-K1, 48 h. In outline: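 Cells in RPMI 1640 with 10% FBS, 1% penicillin/streptomycin, 37°C, 5% CO2, with aminoguanidine (1 mM for CHO K1 and CHO-MG, 250 μM for L3.6pl). Plated overnight at 1000 cells/well (CHO lines) or 500 cells/well (L3.6pl). Compound in PBS added, 48 h exposure. Growth read as MTS formazan absorbance at 490 nm. IC50 is the dose giving 50% relative growth versus untreated control. Run twice in triplicate.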

Data set [6] relates to L3.6pl. The experiment in a line: Effect on polyamine level in human L3.6PL cells assessed as ornithine level per mg protein in supernatant at 5 uM measured after 72 hrs in presence of amine oxidase suppressor aminoguanidine by LCMS analysis (reference value: 10588 +/- 3212 pmol/mg). It counts as functional.
The target of data set [7] is Large neutral amino acids transporter small subunit 1 (Homo sapiens) (UniProt Q01650). The experiment in a line: Induction of LAT1-mediated polyamine efflux in aminoguanidine pretreated human L3.6PL cells assessed as reduction in cell viability at 5 uM measured after 72 hrs in presence of putrescine by MTS assay. The class given is cell-based. The method in brief: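 L3.6pl cells pre-incubated 24 h with 250 μM aminoguanidine. Then given increasing compound plus putrescine, spermidine or spermine, each fixed at 1 or 5 μM, for 72 h at 37°C. Growth by MTS relative to untreated control.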

Data set [8] has as its system L3.6pl. The experiment in a line: Effect on polyamine level in human L3.6PL cells assessed as decrease in intracellular spermidine level at 2 to 7 uM measured after 72 hrs in presence of amine oxidase suppressor aminoguanidine by LCMS analysis. The class given is functional, cell-based. As to conditions: in the assay text read “by N-dansylation and HPLC analysis” for “by LCMS analysis”. In outline:
(§1)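 L3.6pl cells, 50,000 cells/mL in 10 mL per Petri dish with 1 mM aminoguanidine, plated overnight. Dosed with compound at 2, 5 or 7 μM from PBS stocks, then 72 h at 37°C. Intracellular polyamines measured by N-dansylation and HPLC, in duplicate, as nmol/mg protein against a parallel untreated control.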

The test system of data set [9] is L3.6pl. The experiment in a line: Effect on polyamine level in human L3.6PL cells assessed as change in putrescine level at 2 to 7 uM measured after 72 hrs in presence of amine oxidase suppressor aminoguanidine by LCMS analysis. The class given is functional, cell-based. The conditions noted are these: in the assay text read “by N-dansylation and HPLC analysis” for “by LCMS analysis”. The method in brief: as §1

The subject of data set [10] is CHO-K1. The experiment in a line: Induction of polyamine efflux in aminoguanidine pretreated CHOK1 cells assessed as reduction in cell viability measured after 72 hrs in presence of spermine by MTS assay. It counts as ADME, cell-based, Cricetulus griseus. As to conditions: chinese hamster, cho-k1, 72 h.

Activity calls are given as the source filed them. The calls are words filed in the database; no cut-off is given here.

Large neutral amino acids transporter small subunit 1 (Homo sapiens), sequence (Q01650 whole entry): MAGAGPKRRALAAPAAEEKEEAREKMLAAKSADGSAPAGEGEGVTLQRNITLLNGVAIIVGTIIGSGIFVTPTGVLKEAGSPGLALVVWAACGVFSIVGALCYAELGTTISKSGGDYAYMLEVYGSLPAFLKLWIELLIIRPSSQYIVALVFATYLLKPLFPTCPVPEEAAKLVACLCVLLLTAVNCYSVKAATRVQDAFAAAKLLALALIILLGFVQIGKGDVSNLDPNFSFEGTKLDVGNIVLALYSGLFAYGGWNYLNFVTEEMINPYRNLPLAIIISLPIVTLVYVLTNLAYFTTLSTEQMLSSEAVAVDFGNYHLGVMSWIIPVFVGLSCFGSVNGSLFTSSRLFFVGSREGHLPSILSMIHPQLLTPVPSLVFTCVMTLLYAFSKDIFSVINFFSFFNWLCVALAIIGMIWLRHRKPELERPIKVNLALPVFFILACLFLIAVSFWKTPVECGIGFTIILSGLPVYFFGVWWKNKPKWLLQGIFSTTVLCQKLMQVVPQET

Usually IC50 stands for the midpoint of a concentration-inhibition curve. For the molecule `CC(C)CCN1CCN([C@@H](CNCc2ccccc2)CC2CCCCC2)C[C@@H]1CC(C)C`, the Activity with L3.6pl [1] is 131 pmol/mg; with CHO-MG it was “Active”; in the data set with L3.6pl [6], 15951 pmol/mg; with CHO-K1 [10], “Active”. Further, in the data set on CHO-K1 [2], the inhibition result was “inactive”. The outcome (in the data set with L3.6pl [3]; in the data set on CHO-K1 [4]; in [7]; with L3.6pl [8]) was Active. Besides, in the data set with CHO-K1 [5], the half-maximal inhibitory concentration (IC50) was found to be 8 µM. The result in the data set on L3.6pl [9] was inactive.
